# Bioassay records deposited in PubChem by Sanford-Burnham Center for Chemical Genomics.
# STEP inh – STEP phosphatase inhibitors, primary screen, biochemical, fluorescence intensity, uHTS | Tyrosine-protein phosphatase non-receptor type 5 (Homo sapiens), P54829 | recombinant STEP, OMFP fluorogenic substrate | inhibition, % at 20 µM | 360,000 tested, 0.25% active;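 active means inhibition at 20 µM, scaled per plate between control wells, above about 37%, limit read from the data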
# Target sequence (P54829 whole entry, looked up): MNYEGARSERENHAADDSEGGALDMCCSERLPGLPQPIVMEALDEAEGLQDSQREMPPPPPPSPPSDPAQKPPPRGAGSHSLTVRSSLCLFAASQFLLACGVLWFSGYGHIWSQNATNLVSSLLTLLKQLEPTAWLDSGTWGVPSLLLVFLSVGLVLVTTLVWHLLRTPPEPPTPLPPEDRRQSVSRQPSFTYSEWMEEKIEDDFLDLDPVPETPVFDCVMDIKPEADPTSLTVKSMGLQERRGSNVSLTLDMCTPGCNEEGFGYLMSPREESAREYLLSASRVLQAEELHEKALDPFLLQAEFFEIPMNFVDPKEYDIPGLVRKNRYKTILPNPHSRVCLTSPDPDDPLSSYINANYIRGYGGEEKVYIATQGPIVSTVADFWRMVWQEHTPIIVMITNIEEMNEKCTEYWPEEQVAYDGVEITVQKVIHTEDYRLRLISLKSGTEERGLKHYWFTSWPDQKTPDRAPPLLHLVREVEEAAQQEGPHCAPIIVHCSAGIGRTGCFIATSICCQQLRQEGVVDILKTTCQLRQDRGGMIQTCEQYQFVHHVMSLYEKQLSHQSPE
#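 material = STEP tyrosine phosphatase | reagent = fluorogenic phosphatase substrate OMFP at 25 µM final | doses = single compound dose of 20 µM, 1% DMSO final | schedule = 20 min reaction, room temperature, in the dark | measured by = fluorescence, 480/540 nm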
# SUMO1-SIM PPI – modulators of SUMO1 protein-protein interactions, primary screen, biochemical, uHTS | Small ubiquitin-related modifier 1 (Homo sapiens), P63165 | 360,000 tested, 0.33% active | SUMO1 binding to a labelled peptide, TR-FRET, 1 h | inhibition, % at 20 µM; in the data active means inhibition above about 37%
# Scp-1 inhibitor – Scp-1 phosphatase inhibitors, primary screen, biochemical, colorimetric, uHTS | Carboxy-terminal domain RNA polymerase II polypeptide A small phosphatase 1 (Homo … | Recombinant Scp1, phosphopeptide, malachite green phosphate absorbance | inhibition, % at 20 µM | 340,000 tested, 0.88% active;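 active means inhibition above about 50% at 20 µM, limit read from the data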
#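 Test system: SCP-1 phosphatase catalytic domain, residues 76-261; measured by: colorimetric phosphate reagent with accelerator and stabiliser, absorbance at 630 nm; timing: enzyme reaction 45 min at room temperature, colour 5 min, stabilisation 30 min; also added: Phosphorylated 17-residue peptide substrate; compound dosing: one concentration, 20 µM, with 1.0% DMSO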
# LMPTP block – LMPTP phosphatase inhibitors, primary screen, biochemical, fluorescence intensity, uHTS | Low molecular weight phosphotyrosine protein phosphatase (Homo sapiens), P24666 | recombinant LMPTP-A, OMFP fluorogenic substrate | inhibition, % at 20 µM | 360,000 tested, 0.22% active | AID 651560, 2012;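 active means compounds that cut the enzyme signal by at least half of the control window in the single-dose screen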
#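 test system = LMPTP-A | amount = 0.625 nM LMPTP-A final | reagent = fluorogenic phosphatase substrate OMFP at 400 µM final | incubation = 50 min at room temperature | benchmarks = no-enzyme low control, uninhibited high control | medium = Bis-Tris pH 6.0, DTT, detergent | signal = fluorescence intensity of OMFP turnover product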
# DNMT1 block – human DNMT1 methyltransferase inhibitors, primary screen, biochemical, molecular beacon, fluorescence, HinP1I cleavage, uHTS | 360,000 tested, 0.83% active | AID 588458, 2011 | inhibition (reported as % activation of signal), % at 10 µM | DNA (cytosine-5)-methyltransferase 1 (Homo sapiens), P26358; in the data active means inhibition above about 50%
# NadD inh – inhibitors of S. aureus NadD, primary screen, biochemical, colorimetric, uHTS; Nicotinate-nucleotide adenylyltransferase NadD (Staphylococcus aureus N315); purified NadD enzyme, colorimetric absorbance read-out; inhibition, % at 20 µM; 360,000 tested, 0.78% active; in the data active means inhibition above about 26%
# Beacon interf DR – spectral interference with molecular beacon fluorescence, dose response, artefact control for DNMT1 inhibitor project, biochemical, fluorescent molecular beacon. IC50, µM. 200 tested, under 10 active. spectral interference counter-screen. shares compounds with DNMT1 block; call rule not given here
# DNMT1 inh conf – DNMT1 methyltransferase inhibitor retest, confirmation, biochemical, molecular beacon, fluorescence, single concentration; shares compounds with DNMT1 block; DNMT1 molecular beacon HinP1I cleavage; 2,300 tested, 8% active; inhibition, % at 10 µM;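 active means average inhibition of at least 30% in the single-concentration confirmation test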
# DNMT1 interf – shows spectral interference in the DNMT1 beacon assay; 2,300 tested, 1% active; AID 602387; DNMT1 molecular beacon spectral interference counterscreen, fluorescence 485/520; activation (fluorescence interference), % at 10 µM; shares compounds with DNMT1 block;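 active means activation of at least 30% at 10 µM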;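 further: DNMT1 catalytic domain with a HinP1I cleavage step and a FAM/dabcyl DNA beacon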
# Hits are given with their value; - = inactive; . = no result given. Rows were chosen to be rich in hits. Some 2.4% of all compounds tested hit in one or more screens of this group.
SMILES,STEP inh,SUMO1-SIM PPI,Scp-1 inhibitor,LMPTP block,DNMT1 block,NadD inh,DNMT1 inh conf,DNMT1 interf,others
Cn1cc(/C=C/c2cc[n+](C)cc2)c2cc(F)ccc21,-,-,-,-,60.3,-,55.6,52.6,
O=C(/C=C/c1ccc(Cl)cc1)NC(=S)Nc1ccc(NC(=O)c2ccco2)cc1,-,-,-,-,58,-,-,-,
N#CC(C(=O)Nc1ccc(Cl)c(Cl)c1)=C1Nc2ccccc2N1,-,-,-,-,65.1,-,-,-,
Nc1nc(-c2ccco2)c(-c2ccco2)s1,-,-,-,-,51.2,-,-,-,
Cc1ccc(CSc2nnc(SCC(=O)N/N=C/c3c[nH]c4ccccc34)s2)cc1,-,-,-,-,62,-,-,-,
CC(C)OCCCNC(=O)CN1C(=O)COc2ccc(S(=O)(=O)N3CCCCCC3)cc21,-,-,-,-,-,-,.,.,
Cc1ccc(NC(=O)c2nccnc2C(=O)O)cc1C,-,-,-,-,-,-,.,.,
COc1ccc2cc3cc(C(=O)Nc4ccc5c(c4)OCO5)oc3nc2c1,-,-,-,-,60.2,-,-,-,
CCOC(=O)c1c(NC(=O)N/N=C/c2ccccc2OCC)sc(C(C)=O)c1C,-,-,-,-,55.7,-,-,-,
Cc1cnn(-c2cc(N/N=C/c3ccccc3Cl)ncn2)c1,-,-,-,-,-,-,.,.,
CCCn1c(=O)c(C(=O)Nc2ccccc2)c(O)c2ccccc21,-,-,-,-,-,-,.,.,
Cc1occc1C(=O)NNC(=O)C1CCCC1,-,-,-,-,-,-,.,.,
CCCCOC(=O)Cn1c(=O)oc2ccc(C)cc21,-,-,-,-,-,-,.,.,
CC(=O)Nc1ccc(NC(=O)C(=O)c2cn(CC(=O)N3CCCCC3)c3ccccc23)cc1,-,-,-,-,-,-,.,.,
CN(C)C(CN=C1NS(=O)(=O)c2ccccc21)c1ccco1 (stereo unspecified),-,-,-,-,-,-,.,.,
CC1CCCN(C(=O)c2ccc3c(=O)n4nc(Nc5ccccc5)sc4nc3c2)C1 (stereo unspecified),-,-,.,-,-,-,.,.,
COc1ccccc1C(=O)NC(=O)CSc1nnc2ccccn12,-,-,-,-,-,-,.,.,
COc1cc(/C=C/C(=O)N(Cc2ccccc2)c2ccccn2)cc(OC)c1OC,-,-,-,-,53.0,-,-,-,
O=C(Nc1cc2c(oc1=O)CCCC2=O)c1ccc(Cl)cc1,-,-,68.0,-,96.7,-,-,-,
COc1ccccc1-c1c(C)nn2c(N3CCC(C)CC3)cc(C)nc12,-,-,-,-,-,-,.,.,
COC(=O)/C=C1\C(=O)N(c2nc3ccccc3s2)C(=S)N1c1ccc(F)cc1,-,-,-,-,-,-,.,.,
CCc1ccc(NC(=O)c2noc3c2CCC3)cc1,-,-,-,-,79.7,-,-,-,
COc1ccc(OC)c(S(=O)(=O)Nc2cc(OC)c(Cl)cc2OC)c1,-,-,-,-,68.7,-,-,-,
Cc1csc2nc3cc(C(N)=O)ccc3c(=O)n12,-,-,-,-,-,-,.,.,
